# Experimental data as given in the EternaBench riboswitch data.
# Columns and labels:
# MS2 coat protein [1] = assay: apparent Kd, MS2 coat protein; higher = weaker binding; RNA-MaP array; tryptophan 2.4 mM where present
# How it was run: (§1)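 Stalled E. coli RNA polymerase transcribed each design on Illumina sequencing-chip clusters. The clusters were titrated with SNAP-549-labelled MS2 coat protein, starting at 0.7 or 1.5 nM and doubling up to 3 µM, first without ligand and then with constant ligand, in 100 mM Tris-HCl pH 7.5, 80 mM KCl, 4 mM MgCl2, BSA, DTT, yeast tRNA and Tween-20. Green signal was normalised to red-channel RNA signal and to the control-cluster median Fmax. The apparent Kd is the median of filtered binding-curve fits made for each cluster.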
# MS2 coat protein [2] = assay: apparent Kd, MS2 coat protein; higher = weaker binding; RNA-MaP array; theophylline 2 mM where present; conditions: designed as: ON switch for theophylline
# How it was run: as §1
# [3] = designed as: ON switch for tryptophan, no ligand
# [4] = ligand present: tryptophan, designed as: ON switch for tryptophan
# [5] = designed as: OFF switch for tryptophan, no ligand
# [6] = ligand present: tryptophan, designed as: OFF switch for tryptophan
Sequence,apparent Kd (MS2 coat protein [1]; [3]),apparent Kd (MS2 coat protein [1]; [4]),apparent Kd (MS2 coat protein [1]; [5]),apparent Kd (MS2 coat protein [1]; [6]),further results
AACAUGAGGAUCACCCAUGUCCCAUGUGAACGAGGACCGGUACGGCCGCCACUCGACCGAGGCGGCACAUGAGGAUCACCCGCAU,375 nM,926 nM,,,
GGGAGGGAGGCGGCCGCCACUGAUUUUCAUAUAUAUAUAACAUGAGGAUCACCCAUGUGGAUAUACAGGACCGGGCCUUUUUUUU,19.8 nM,13.2 nM,,,
GAUAUUUGAAAACAAAUAUCAGUGGGUGAACGAGGACCGGUACGGCCGCCACUCGGACAUGAGGAUCACCCAUGUCCAUGUGAAA,,,15.6 nM,37.4 nM,
UAUAUAUAUCACUAACUGUUCUUGAGGUCUCGAGGACCGGUACGGCCGCCACUCGGGCCGCCUCACAUGAGGAUCACCCAUGUCC,,,56.4 nM,68.2 nM,
GCGGAAUAAUCGGCCGCCACUAUGAGACAGGAAACUGUCACAUGAGGAUCACCCAUGUAUCCUCAUAGGACCGGGAUUAAAACGC,76.3 nM,19.4 nM,,,
CGCAACAUGAGGAUCACCCAUGUAAUGACGCGAGGACCGGUACGGCCGCCACUCGCCUGCCAAUGAGCGCAUGCGGCCUGGGUAU,,,11.6 nM,14.5 nM,
AUACAUGAGGAUCACCCAUGUGAUGGCCGGCGAGGACCGGUACGGCCGCCACUCGUGAUCCGUCCUGAAAGCAAAGCUUCCAGCA,182 nM,239 nM,,,
CACGAAAGAUCGGCCGCCACUAAUCGAUGUGUUCUUUCACAUGAGGAUCACCCAUGUUCUUGCGUUAGGACCGGGAUUGAGCGUG,,,38.7 nM,31.9 nM,
AAUUCAAGGUUCUUGAUGUAUUAUAUAUUUCGAGGACCGGUACGGCCGCCACUCGUUAAUUACAUGAGGAUCACCCAUGUUAGCU,,,17 nM,20.9 nM,
AAUUAGAUGUCGGCCGCCACUGAUGUGUCUGUUGCGUCCAGUGUGUACAUGAGGAUCACCCAUGUCAGGACCGGGACUUUAAAUU,,,11 nM,34 nM,
ACAUGAGGAUCACCCAUGUGUGUAAAUCCUCGAGGACCGGUACGGCCGCCACUCGAUCGAGUGUAAGUUGAAUGUAACAUUCAAC,88.4 nM,70.5 nM,,,
AACAUGAGGAUCACCCAUGUGUCCUCGAAACGAGGACCGGUACGGCCGCCACUCGAAUAAGCUGUUGACGAAAAGUCAGCAGCAA,,,257 nM,670 nM,
AUUCAUGGAAACAUGACAUAGGGAUCACUCCGAGGACCGGUACGGCCGCCACUCGCGAGGAGGCACAUGAGGAUCACCCAUGUUA,49 nM,39.7 nM,,,
CACAGUGCGAAUUUGAAAUCGCACGAUCCUCGAGGACCGGUACGGCCGCCACUCGCGCGGGUCGUACAUGAGGAUCACCCAUGUC,317 nM,545 nM,,,
AGAGGUAUACAUGGAAACAUGUAUAUUUCACGAGGACCGGUACGGCCGCCACUCGGUACCGGAAACACAUGAGGAUCACCCAUGU,,,18.7 nM,16.9 nM,
GUCUUUGACGAUCUGGGAAAACCAGAUCGACGAGGACCGGUACGGCCGCCACUCGUGUUUUCUUUACAUGAGGAUCACCCAUGUA,13.1 nM,12.7 nM,,,
CACGAAAGAUCGGCCGCCACUAAUCUAUGUGUUCUUUCACAUGAGGAUCACCCAUGUUCUUGCGUUAGGACCGGGAUUGAGCGUG,,,34.1 nM,36.4 nM,
AACAUGAGGAUCACCCAUGUCCCAUGUGAACGAGGACCGGUACGGCCGCCACUCGAAUAAGGCGGCACAUGAGGAUCACCCACAU,168 nM,373 nM,,,
GGUACAUGAGGAUCACCCAUGUAUUGGUACCGAGGACCGGUACGGCCGCCACUCGCAUGACAUGAGGAUCACCCAUGUGAAACCU,52.5 nM,66.5 nM,,,
CCGCCUGCCUCACAUGAGGAUCACCCAUGUCGAGGACCGGUACGGCCGCCACUCGUCGUCGGUAAUACAGGCAUUGAAUAAUAUA,,,11.2 nM,45.1 nM,
ACACAAUACAUGAGGAUCACCCAUGUAUAACGAGGACCGGUACGGCCGCCACUCGAAUACUGUAAUCCUCGGAAUAUUAUGUGAA,,,39 nM,19.1 nM,
GGUGGCUGGAUCGAUACCAGCCACCACCGAUAGACCACAUGAGGAUCACCCAUGUUGGGUGGCCCUUGGCAGCGGUCCGGCUGCC,,,,,apparent Kd (MS2 coat protein [2]; no ligand): 278 nM; apparent Kd (MS2 coat protein [2]; ligand present: theophylline): 1290 nM
UGUAACAUGAGGAUCACCCAUGUGAGUGAUACCAGAUUAGUAGUAGUCCCUUGGCAGCACAUUGGGCGAGUGUAUAGUCUAUGCG,,,,,apparent Kd (MS2 coat protein [2]; no ligand): 171 nM; apparent Kd (MS2 coat protein [2]; ligand present: theophylline): 118 nM
